Tests used:
[1] = target: T1, Cytosolic phospholipase A2 (Homo sapiens) (UniProt P47712); assay: Inhibition of human group 4A cPLA2 using PAPC/[14C]-labeled PAPC as substrate at 0.091 mole fraction after 30 mins by mixed micelle-based assay relative to control
T1 sequence (whole entry): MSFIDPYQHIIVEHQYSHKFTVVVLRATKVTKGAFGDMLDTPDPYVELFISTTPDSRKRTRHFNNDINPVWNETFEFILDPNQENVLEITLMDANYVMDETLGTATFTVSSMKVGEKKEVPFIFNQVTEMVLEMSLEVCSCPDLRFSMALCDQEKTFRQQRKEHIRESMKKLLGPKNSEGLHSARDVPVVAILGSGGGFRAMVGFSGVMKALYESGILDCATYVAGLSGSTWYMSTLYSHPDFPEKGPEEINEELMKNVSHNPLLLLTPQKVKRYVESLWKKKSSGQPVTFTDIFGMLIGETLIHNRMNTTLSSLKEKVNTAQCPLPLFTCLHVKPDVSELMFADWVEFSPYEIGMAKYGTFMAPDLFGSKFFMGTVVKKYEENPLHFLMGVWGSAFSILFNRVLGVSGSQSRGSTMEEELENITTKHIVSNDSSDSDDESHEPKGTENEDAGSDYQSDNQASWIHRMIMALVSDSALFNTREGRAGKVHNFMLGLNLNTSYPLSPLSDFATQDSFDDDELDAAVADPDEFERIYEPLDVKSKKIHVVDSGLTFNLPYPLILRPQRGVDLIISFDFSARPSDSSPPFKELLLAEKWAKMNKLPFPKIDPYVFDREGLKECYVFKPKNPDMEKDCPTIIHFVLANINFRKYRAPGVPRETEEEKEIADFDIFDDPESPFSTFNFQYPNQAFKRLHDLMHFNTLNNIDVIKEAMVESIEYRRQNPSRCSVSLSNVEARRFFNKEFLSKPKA
Procedure, shortened: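 Screened at 0.091 mole fraction inhibitor against human GIVA cPLA2. Micelles: 400 μM Triton X-100, 97 μM PAPC, 1.8 μM 14C-PAPC, 3 μM PIP2 in 100 mM HEPES pH 7.5 with 90 μM CaCl2, 2 mM DTT and 0.1 mg/ml BSA. Average percent inhibition is reported; 25% or less is designated N.D.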

Homo sapiens = organism: Homo sapiens; assay: Inhibition of human group 5 sPLA2 using PAPC/[14C]-labeled PAPC as substrate at 0.091 mole fraction after 30 mins by mixed micelle-based assay relative to control
Procedure, shortened: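 Human GV sPLA2 was tested at 0.091 mole fraction inhibitor in mixed micelles of 400 μM Triton X-100, 98.3 μM PAPC and 1.7 μM 14C-labeled PAPC. Average percent inhibition is reported; 25% or less is designated N.D.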

[2] = target: T2, 85/88 kDa calcium-independent phospholipase A2 (Homo sapiens) (UniProt O60733); assay: Inhibition of human group 6A iPLA2 using PAPC/[14C]-labeled PAPC as substrate at 0.091 mole fraction after 30 mins by mixed micelle-based assay relative to control
T2 sequence (whole entry): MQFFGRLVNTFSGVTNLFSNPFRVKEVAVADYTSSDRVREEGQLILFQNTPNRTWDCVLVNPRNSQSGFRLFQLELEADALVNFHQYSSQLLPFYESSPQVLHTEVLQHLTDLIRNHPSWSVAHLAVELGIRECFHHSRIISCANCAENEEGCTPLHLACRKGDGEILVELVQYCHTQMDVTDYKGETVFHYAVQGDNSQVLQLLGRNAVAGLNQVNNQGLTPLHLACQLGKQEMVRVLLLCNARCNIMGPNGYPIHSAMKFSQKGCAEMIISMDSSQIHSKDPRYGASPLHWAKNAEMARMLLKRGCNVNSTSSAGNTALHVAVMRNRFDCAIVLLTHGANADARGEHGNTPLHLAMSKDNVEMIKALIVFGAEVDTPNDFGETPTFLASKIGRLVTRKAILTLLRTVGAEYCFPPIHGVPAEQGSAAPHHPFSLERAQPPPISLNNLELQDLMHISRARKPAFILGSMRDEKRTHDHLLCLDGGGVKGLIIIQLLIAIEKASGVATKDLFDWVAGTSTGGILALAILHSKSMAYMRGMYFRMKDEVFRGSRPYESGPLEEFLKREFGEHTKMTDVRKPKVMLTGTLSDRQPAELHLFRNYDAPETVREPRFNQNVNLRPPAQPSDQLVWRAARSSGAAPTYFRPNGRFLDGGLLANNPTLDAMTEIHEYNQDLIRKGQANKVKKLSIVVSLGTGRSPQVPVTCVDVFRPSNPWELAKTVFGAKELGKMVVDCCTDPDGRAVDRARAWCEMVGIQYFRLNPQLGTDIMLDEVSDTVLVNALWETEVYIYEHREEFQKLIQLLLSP
Procedure, shortened: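 Human GVIA iPLA2 was single-point screened at 0.091 inhibitor mole fraction. Micelles: 400 μM Triton X-100, 98.3 μM PAPC, 1.7 μM 14C-PAPC in 100 mM HEPES pH 7.5, 2 mM ATP, 4 mM DTT. Average percent inhibition is given; 25% or less is treated as no inhibition (N.D.).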

[3] = target: T1, Cytosolic phospholipase A2 (Homo sapiens); assay: Inhibition of human group 4A cPLA2 using PAPC/[14C]-labeled PAPC as substrate after 30 mins by mixed micelle-based assay
Procedure, shortened: (§1)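 Human GIVA cPLA2 in mixed micelles: 400 μM Triton X-100, 97 μM PAPC, 1.8 μM 14C-labeled PAPC and 3 μM PIP2. Buffer was 100 mM HEPES pH 7.5 with 90 μM CaCl2, 2 mM DTT and 0.1 mg/ml BSA. XI(50) is the inhibitor mole fraction in the total substrate interface giving 50% inhibition. It was measured only for compounds exceeding 85% inhibition at the 0.091 screen.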

[4] = target: T1, Cytosolic phospholipase A2 (Homo sapiens); assay: Inhibition of human group 4A cPLA2 using PAPC as substrate preincubated for 5 mins with substrate followed by enzyme addition for 30 mins by mixed micelle-based assay; procedure, shortened: as §1
[5] = target: T2, 85/88 kDa calcium-independent phospholipase A2 (Homo sapiens); assay: Inhibition of human group 6A iPLA2 using PAPC as substrate preincubated for 5 mins with substrate followed by enzyme addition for 30 mins by mixed micelle-based assay
Procedure, shortened: (§2)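 For human GVIA iPLA2, micelles held 400 μM Triton X-100, 98.3 μM PAPC and 1.7 μM 14C-PAPC. Buffer was 100 mM HEPES pH 7.5 with 2 mM ATP and 4 mM DTT. XI(50) is the inhibitor mole fraction in the total substrate interface causing 50% inhibition. It was determined for compounds exceeding 85% inhibition at 0.091 mole fraction.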

[6] = target: T2, 85/88 kDa calcium-independent phospholipase A2 (Homo sapiens); assay: Inhibition of human group 6A iPLA2 using PAPC/[14C]-labeled PAPC as substrate after 30 mins by mixed micelle-based assay; procedure, shortened: as §2
[7] = target: T1, Cytosolic phospholipase A2 (Homo sapiens); assay: Inhibition of human group 4A cPLA2 using [14C]-labeled PAPC as substrate after 30 mins by mixed micelle assay based liquid scintillation counting; procedure, shortened: as §1

inhibition [1] [%] | inhibition (Homo sapiens) [%] | inhibition [2] [%] | XI50 (mole fraction) [3] | XI50 (mole fraction) [4] | XI50 (mole fraction) [5] | XI50 (mole fraction) [6] | XI50 (mole fraction) [7] | Compound
59.3 | < 25 | < 25 | – | – | – | – | – | CCOC(=O)CCCNC(=O)C(=O)CCCCCCCCCCNS(=O)(=O)c1ccc(C)cc1
> 85 | < 25 | < 25 | 0.023 | – | – | – | – | CCCCCCCCc1ccc(OCCCC(=O)C(=O)NCCCC(=O)O)cc1
< 25 | < 25 | < 25 | – | – | – | – | – | Cc1ccc(S(=O)(=O)NCCCCCCCCCCC(=O)C(=O)NCCCC(=O)O)cc1
– | – | – | – | 0.022 | 0.027 | – | – | CCCCCCCCCCCCCCC(=O)C(=O)NCCCC(=O)OCC
63.6 | < 25 | 81.1 | – | – | – | – | – | CCCCCCOc1ccc(OCCCC(=O)C(=O)NCCCC(=O)O)cc1
< 25 | < 25 | < 25 | – | – | – | – | – | CCOC(=O)CCCNC(=O)C(=O)CCCCCCCCCCCC(=O)O
> 85 | 33.8 | 95.1 | 0.02 | – | – | 0.013 | – | CCCCCCOc1ccc(CCCCC(=O)C(=O)NCCCC(=O)OCC)cc1
– | – | < 25 | – | 0.024 | – | – | – | CCCCCCCCCCCCCCC(=O)C(=O)NCCCC(=O)O
49.3 | 40.6 | 94.7 | – | – | – | 0.014 | – | CCCCCCCCc1ccc(OCCCC(=O)C(=O)NCCCC(=O)OCC)cc1
– | – | – | – | – | – | – | 0.036 | CCCCC/C=C\C/C=C\C/C=C\C/C=C\CCCC(=O)C(F)(F)F
88 | < 25 | 82.5 | 0.013 | – | – | – | – | CCCCCCOc1ccc(OCCCC(=O)C(=O)NCCCCC(=O)O)cc1
> 85 | < 25 | < 25 | 0.016 | – | – | – | – | CCCCCCOc1ccc(CCCCC(=O)C(=O)NCCCC(=O)O)cc1

Source: ChEMBL document CHEMBL4431346, “2-Oxoamide inhibitors of cytosolic group IVA phospholipase A2 with reduced lipophilicity” (Bioorg Med Chem, 2016)
